Test results taken from ChEMBL document CHEMBL4311951, “Potent and Preferential Degradation of CDK6 via Proteolysis Targeting Chimera Degraders” (J Med Chem, 2019).
Calls of active or inactive are those of the source. No cut-off for these calls is given here.

Legend:
[1] = molecular target: Protein cereblon/Cyclin-dependent kinase 6 (Homo sapiens, UniProt Q00534+Q96SW2); assay: Induction of CRBN-mediated CDK6 degradation in human U251 cells after 24 hrs by immunoblot analysis; type: cell-based
[2] = molecular target: Protein cereblon/Cyclin-dependent kinase 4 (Homo sapiens, UniProt P11802+Q96SW2); assay: Induction of CRBN-mediated CDK4 degradation in human U251 cells after 24 hrs by immunoblot analysis; type: cell-based
[3] = molecular target: Protein cereblon/Cyclin-dependent kinase 1 (Homo sapiens, UniProt P06493+Q96SW2); assay: Induction of CRBN-mediated CDK1 degradation in human U251 cells at 500 nM after 4 hrs […]; type: cell-based; conditions: 0.5 µM
Summary of the method: (§1)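 U251 cells grown to 70–80% confluency, exposed to 500 nM degrader or DMSO for 4 h. Harvested by trypsinization, washed in cold PBS, lysed in RIPA on ice 30 min. Lysates BCA-quantified, acetone-precipitated, TMT-labelled and analysed by MS2 quantitation.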

[4] = molecular target: Protein cereblon/Cyclin-dependent kinase 2 (Homo sapiens, UniProt P24941+Q96SW2); assay: Induction of CRBN-mediated CDK2 degradation in human U251 cells at 500 nM after 4 hrs by immunoblot analysis; type: cell-based; conditions: 0.5 µM
[5] = molecular target: Protein cereblon/Cyclin-dependent kinase 5 (Homo sapiens, UniProt Q00535+Q96SW2); assay: Induction of CRBN-mediated CDK5 degradation in human U251 cells at 500 nM after 4 hrs by […]; type: cell-based; conditions: 0.5 µM; summary of the method: as §1
[6] = molecular target: Protein cereblon/Cyclin-dependent kinase 9 (Homo sapiens, UniProt P50750+Q96SW2); assay: Induction of CRBN-mediated CDK9 degradation in human U251 cells at 500 nM after 4 hrs […]; type: cell-based; conditions: 0.5 µM; summary of the method: as §1
[7] = molecular target: Protein cereblon/G1/S-specific cyclin-D1 (Homo sapiens, UniProt P24385+Q96SW2); assay: Induction of CRBN-mediated CCND1 degradation in human U251 cells at 500 nM after 4 hrs by […]; type: cell-based; conditions: 0.5 µM; summary of the method: as §1
[8] = molecular target: Protein cereblon/Dual specificity mitogen-activated protein kinase kinase 1 (Homo sapiens, UniProt Q02750+Q96SW2); assay: Induction of CRBN-mediated MEK1 degradation in human U251 cells at 500 nM after 4 hrs by immunoblot analysis; type: cell-based; conditions: 0.5 µM
[9] = molecular target: Protein cereblon/Epidermal growth factor receptor (Homo sapiens, UniProt P00533+Q96SW2); assay: Induction of CRBN-mediated EGFR degradation in human U251 cells at 500 nM after 4 hrs […]; type: cell-based; conditions: 0.5 µM; summary of the method: as §1
THP-1 = assay: Antiproliferative activity against human THP1 cells after 84 hrs by CCK8 assay; type: functional, cell-based
Summary of the method: (§2)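 Suspension haematopoietic lines seeded in triplicate in 96-well plates; drug stock added immediately to the final concentrations. After 84 h culture, CCK-8 reagent added and absorbance at OD450 nm read after 2 h incubation.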

MM1.S = assay: Antiproliferative activity against human MM1S cells after 84 hrs by CCK8 assay; type: functional, cell-based; summary of the method: as §2
[10] = Antiproliferative activity against human Mino cells after 84 hrs by CCK8 assay; type: functional, cell-based; summary of the method: as §2
RPMI-8226 = assay: Antiproliferative activity against human RPMI8226 cells after 84 hrs by CCK8 assay; type: functional, cell-based; summary of the method: as §2
HL-60 = assay: Antiproliferative activity against human HL60 cells after 84 hrs by CCK8 assay; type: functional, cell-based; summary of the method: as §2
JeKo-1 = assay: Antiproliferative activity against human JeKo1 cells after 84 hrs by CCK8 assay; type: functional, cell-based; summary of the method: as §2
MCF7 [11] = assay: Antiproliferative activity against palbociclib-resistant human MCF7 cells with CDK6 gene amplification after 6 days by alamarBlue assay; type: functional, cell-based
Summary of the method: (§3)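 Parental or palbociclib-resistant MCF-7 cells (CDK6-N2 or FAT1 knockout) exposed to serial concentrations of degrader for 6 days, then viability determined.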

MCF7 [12] = assay: Antiproliferative activity against Fat1 knockout human MCF7 cells after 6 days by alamarBlue assay; type: functional, cell-based; summary of the method: as §3

Sequence of Protein cereblon/Cyclin-dependent kinase 9 (P50750 whole entry): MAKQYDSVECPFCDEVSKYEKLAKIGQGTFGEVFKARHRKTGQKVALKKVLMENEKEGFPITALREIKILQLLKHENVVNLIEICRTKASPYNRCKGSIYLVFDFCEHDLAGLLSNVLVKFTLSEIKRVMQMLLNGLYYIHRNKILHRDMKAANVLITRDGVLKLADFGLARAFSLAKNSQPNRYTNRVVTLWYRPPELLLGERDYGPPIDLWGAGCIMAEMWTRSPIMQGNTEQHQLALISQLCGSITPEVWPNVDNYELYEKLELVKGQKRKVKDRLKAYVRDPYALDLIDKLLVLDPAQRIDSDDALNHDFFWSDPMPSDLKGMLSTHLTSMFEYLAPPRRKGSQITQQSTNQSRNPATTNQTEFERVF
Sequence of Protein cereblon/Cyclin-dependent kinase 9 (Q96SW2 whole entry): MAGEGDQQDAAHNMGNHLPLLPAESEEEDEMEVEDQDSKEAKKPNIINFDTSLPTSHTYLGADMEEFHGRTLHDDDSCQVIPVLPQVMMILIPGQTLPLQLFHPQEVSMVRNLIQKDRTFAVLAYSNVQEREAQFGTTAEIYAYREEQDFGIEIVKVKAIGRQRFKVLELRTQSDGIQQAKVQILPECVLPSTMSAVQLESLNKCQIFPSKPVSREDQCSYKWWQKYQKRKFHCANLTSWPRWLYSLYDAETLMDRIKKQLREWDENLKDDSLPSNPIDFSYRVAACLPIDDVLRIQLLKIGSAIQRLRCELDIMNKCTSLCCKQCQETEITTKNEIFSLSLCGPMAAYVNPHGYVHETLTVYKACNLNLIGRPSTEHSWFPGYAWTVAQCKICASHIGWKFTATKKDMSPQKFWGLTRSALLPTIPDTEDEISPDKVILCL
Sequence of Protein cereblon/Cyclin-dependent kinase 1 (P06493 whole entry): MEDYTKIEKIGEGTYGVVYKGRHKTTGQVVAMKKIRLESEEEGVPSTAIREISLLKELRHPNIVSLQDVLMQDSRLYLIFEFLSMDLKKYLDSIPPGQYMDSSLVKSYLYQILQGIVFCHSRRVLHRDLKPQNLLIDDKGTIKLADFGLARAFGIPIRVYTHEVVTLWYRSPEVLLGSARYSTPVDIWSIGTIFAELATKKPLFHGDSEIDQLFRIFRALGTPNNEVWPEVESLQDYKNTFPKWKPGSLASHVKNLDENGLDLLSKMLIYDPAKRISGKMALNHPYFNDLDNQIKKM
Sequence of Protein cereblon/Cyclin-dependent kinase 1 (Q96SW2 whole entry): as the sequence (Q96SW2 whole entry) above
Sequence of Protein cereblon/Cyclin-dependent kinase 4 (P11802 whole entry): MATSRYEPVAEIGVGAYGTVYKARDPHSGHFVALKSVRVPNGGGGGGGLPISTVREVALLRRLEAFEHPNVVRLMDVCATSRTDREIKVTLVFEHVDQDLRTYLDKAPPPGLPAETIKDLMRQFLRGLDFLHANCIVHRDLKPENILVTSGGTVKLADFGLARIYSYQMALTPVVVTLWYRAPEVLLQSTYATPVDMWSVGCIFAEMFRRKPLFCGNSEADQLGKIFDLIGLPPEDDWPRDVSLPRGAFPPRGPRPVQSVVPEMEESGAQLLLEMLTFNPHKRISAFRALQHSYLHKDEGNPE
Sequence of Protein cereblon/Cyclin-dependent kinase 4 (Q96SW2 whole entry): as the sequence (Q96SW2 whole entry) above
Sequence of Protein cereblon/Cyclin-dependent kinase 6 (Q00534 whole entry): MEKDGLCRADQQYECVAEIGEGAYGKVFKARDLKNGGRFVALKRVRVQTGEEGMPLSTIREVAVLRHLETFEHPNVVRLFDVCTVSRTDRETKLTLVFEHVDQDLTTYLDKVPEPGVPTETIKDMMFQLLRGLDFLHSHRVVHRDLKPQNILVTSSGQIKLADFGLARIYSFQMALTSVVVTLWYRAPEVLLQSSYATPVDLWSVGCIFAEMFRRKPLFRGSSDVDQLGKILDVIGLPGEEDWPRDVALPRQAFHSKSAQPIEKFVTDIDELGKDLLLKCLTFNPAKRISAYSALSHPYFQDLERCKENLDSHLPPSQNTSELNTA
Sequence of Protein cereblon/Cyclin-dependent kinase 6 (Q96SW2 whole entry): as the sequence (Q96SW2 whole entry) above
Sequence of Protein cereblon/Dual specificity mitogen-activated protein kinase kinase 1 (Q02750 whole entry): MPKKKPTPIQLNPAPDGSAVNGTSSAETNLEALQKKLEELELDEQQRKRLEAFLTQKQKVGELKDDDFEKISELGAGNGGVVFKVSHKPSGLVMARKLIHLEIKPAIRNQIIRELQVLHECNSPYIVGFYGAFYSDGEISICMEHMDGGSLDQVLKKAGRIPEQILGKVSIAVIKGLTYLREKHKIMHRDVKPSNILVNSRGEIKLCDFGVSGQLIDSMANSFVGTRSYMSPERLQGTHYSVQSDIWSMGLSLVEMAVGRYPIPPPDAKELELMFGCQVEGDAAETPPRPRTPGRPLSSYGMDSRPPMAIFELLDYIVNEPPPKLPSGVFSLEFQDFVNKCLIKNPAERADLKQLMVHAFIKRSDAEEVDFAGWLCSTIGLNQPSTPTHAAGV
Sequence of Protein cereblon/Dual specificity mitogen-activated protein kinase kinase 1 (Q96SW2 whole entry): as the sequence (Q96SW2 whole entry) above
Sequence of Protein cereblon/Epidermal growth factor receptor (P00533 whole entry): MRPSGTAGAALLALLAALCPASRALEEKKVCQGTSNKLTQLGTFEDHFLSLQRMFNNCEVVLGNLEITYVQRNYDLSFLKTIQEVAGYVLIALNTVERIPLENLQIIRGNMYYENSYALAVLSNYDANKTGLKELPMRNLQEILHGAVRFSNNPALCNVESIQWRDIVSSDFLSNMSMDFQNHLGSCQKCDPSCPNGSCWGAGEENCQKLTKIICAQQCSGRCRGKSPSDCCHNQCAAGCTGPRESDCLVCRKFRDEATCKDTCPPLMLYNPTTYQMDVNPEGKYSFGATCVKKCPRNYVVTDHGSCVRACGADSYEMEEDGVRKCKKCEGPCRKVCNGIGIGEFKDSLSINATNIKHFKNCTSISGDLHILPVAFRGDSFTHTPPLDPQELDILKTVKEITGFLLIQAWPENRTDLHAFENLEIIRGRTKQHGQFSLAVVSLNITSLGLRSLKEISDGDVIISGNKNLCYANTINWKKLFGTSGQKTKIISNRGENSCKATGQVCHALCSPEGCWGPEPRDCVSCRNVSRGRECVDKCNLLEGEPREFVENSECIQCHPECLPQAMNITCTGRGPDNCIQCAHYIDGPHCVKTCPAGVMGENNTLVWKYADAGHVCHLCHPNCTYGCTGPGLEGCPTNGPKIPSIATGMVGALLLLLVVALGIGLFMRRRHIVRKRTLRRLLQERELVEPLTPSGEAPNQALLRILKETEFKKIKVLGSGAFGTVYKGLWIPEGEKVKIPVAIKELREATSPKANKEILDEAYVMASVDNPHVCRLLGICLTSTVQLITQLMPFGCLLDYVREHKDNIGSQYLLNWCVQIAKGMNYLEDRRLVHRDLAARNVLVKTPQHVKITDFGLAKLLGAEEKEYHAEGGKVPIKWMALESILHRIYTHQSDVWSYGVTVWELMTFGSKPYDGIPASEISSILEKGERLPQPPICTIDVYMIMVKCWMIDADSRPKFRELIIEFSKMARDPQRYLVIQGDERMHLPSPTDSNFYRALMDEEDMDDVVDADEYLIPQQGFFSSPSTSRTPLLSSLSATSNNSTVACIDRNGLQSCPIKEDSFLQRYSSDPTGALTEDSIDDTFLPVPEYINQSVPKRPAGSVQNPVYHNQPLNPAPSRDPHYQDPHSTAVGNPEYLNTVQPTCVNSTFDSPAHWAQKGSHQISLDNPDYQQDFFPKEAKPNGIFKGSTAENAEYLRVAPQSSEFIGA
Sequence of Protein cereblon/Epidermal growth factor receptor (Q96SW2 whole entry): as the sequence (Q96SW2 whole entry) above
Sequence of Protein cereblon/G1/S-specific cyclin-D1 (P24385 whole entry): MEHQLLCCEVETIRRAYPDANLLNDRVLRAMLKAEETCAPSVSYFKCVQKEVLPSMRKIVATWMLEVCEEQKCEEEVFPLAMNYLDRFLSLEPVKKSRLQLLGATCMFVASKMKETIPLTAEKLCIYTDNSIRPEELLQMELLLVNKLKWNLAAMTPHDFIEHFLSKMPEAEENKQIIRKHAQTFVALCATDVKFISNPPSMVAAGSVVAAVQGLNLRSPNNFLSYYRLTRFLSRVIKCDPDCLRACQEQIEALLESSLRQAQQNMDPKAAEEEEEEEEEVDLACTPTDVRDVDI
Sequence of Protein cereblon/G1/S-specific cyclin-D1 (Q96SW2 whole entry): as the sequence (Q96SW2 whole entry) above
Sequence of Protein cereblon/Cyclin-dependent kinase 5 (Q00535 whole entry): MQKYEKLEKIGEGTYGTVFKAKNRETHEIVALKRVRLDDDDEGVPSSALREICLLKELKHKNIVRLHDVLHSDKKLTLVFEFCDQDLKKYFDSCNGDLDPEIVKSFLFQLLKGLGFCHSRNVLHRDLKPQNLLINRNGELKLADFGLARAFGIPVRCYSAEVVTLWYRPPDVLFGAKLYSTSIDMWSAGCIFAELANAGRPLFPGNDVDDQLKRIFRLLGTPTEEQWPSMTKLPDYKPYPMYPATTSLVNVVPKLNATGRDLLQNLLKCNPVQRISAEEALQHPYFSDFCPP
Sequence of Protein cereblon/Cyclin-dependent kinase 5 (Q96SW2 whole entry): as the sequence (Q96SW2 whole entry) above

DC50 [1]: 2.1 nM | DC50 [2]: 150 to 180 nM | Activity [3]: Not Active | Activity [4]: Not Active | Activity [5]: Not Active | Activity [6]: Not Active | Activity [7]: Not Active | Activity [8]: Not Active | Activity [9]: Not Active | IC50 (MM1.S): 10 nM
SMILES: CC(=O)c1c(C)c2cnc(Nc3ccc(N4CCN(Cc5cn(CCOCCNc6cccc7c6C(=O)N(C6CCC(=O)NC6=O)C7=O)nn5)CC4)cn3)nc2n(C2CCCC2)c1=O (configuration not stated)
Activity (THP-1): Active | IC50 [10]: 8 nM | Activity (RPMI-8226): Active | Activity (HL-60): Active | Activity (JeKo-1): Active | Activity (MCF7 [11]): Active | Activity (MCF7 [12]): Active
